Here are results for ten compounds from article PMC7669743 (Inorganic chemistry, 2020).

Data set [1] can be described thus: Solubility in high ionic strength aqueous media. It counts as physicochemical. The note with it: for solubility in high ionic strength aqueous media: fully soluble; for solubility in aqueous media relative to the dmb analogs: high ionic strength aqueous media, in words.
For data set [2] the following is noted: cited from earlier work.
Data set [3] has as its system SK-MEL-28 malignant melanoma cells. The data set can be described thus: Dark cytotoxicity and photocytotoxicity in normoxia. It counts as cell-based, human.
The test system of the next data set is SK-MEL-28 cells. The data set can be described thus: Dark cytotoxicity and photocytotoxicity in hypoxia. It is filed as cell-based, human. The note with it: for EC50: read-out: dark EC50 in hypoxia, hypoxia 1% O2, dark. In outline: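 SK-MEL-28 melanoma cells, 10,000 per well, pre-incubated 2–3 h at 1% O2 (5% CO2, 37 °C). Dosed 1 nM–300 μM, held 21–26 h at 1% O2, then film-sealed and given dark or light treatment. Cells returned to normoxia for 2 days, then resazurin (~60 μM final) for 4 h. EC50 came from zero-bottom log-logistic fits, PI as dark/light EC50.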

The nature of another data set: Lipophilicity. To be noted: pH 7.4, phosphate buffer / 1-octanol, chloride salts. It is filed as physicochemical. A digest of the protocol:
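Modified shake-flask method. 10 mM saline-free phosphate buffer (pH 7.4) and 1-octanol were mutually pre-saturated at 1:4 by shaking at 230 rpm for 24 h (~20 °C). Chloride salts at 50 μM in saturated octanol plus saturated buffer (1:1) were shaken 200 times and centrifuged (~10,000 × g, 2 min). Each phase was read by absorbance at its longest-wavelength maximum (400–600 nm) against a standard curve. Log D is the log of the octanol/buffer concentration ratio.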

For data set [4] the following is noted: cited from earlier work. The source holds these as a separate data set.
Another data set relates to female C57BL/6J mice. The data set can be described thus: Maximum tolerated dose. The note with it: intraperitoneal, doses 25–200 mg kg^−1, 2-week observation.
A short description of data set [5]: Singlet oxygen sensitization quantum yield. It counts as physicochemical. To be noted: acetonitrile. A digest of the protocol:
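PF6- salts were used at 5–20 μM in acetonitrile distilled over calcium hydride, air-saturated. The 1O2 phosphorescence band (~1276 nm) was integrated using NIR PMT detection. Quantum yield was calculated by relative actinometry against [Ru(bpy)3]2+ (Φ = 0.56, aerated MeCN), using emission integrals and absorbance at the excitation wavelength. The refractive-index ratio was 1 because both solutions were in acetonitrile.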

The test system of data set [6] is amelanotic SK-MEL-28 human cells. The data set can be described thus: Fluence dependence of photocytotoxicity in normoxia. It counts as cell-based.
Where [7] appears, read: read-out: dark EC50, dark (sham) treatment, SK-MEL-28.
[8] abbreviates: read-out: light EC50, visible light, visible 400–700 nm, 100 J cm^−2, ~20 mW cm^−2.

Where two headings read alike, the source gives them in different places. Marks after values point to notes of the source that are not given here.

For [Os(dmb)2(IP-3T)]Cl2 [2–3T], in data set [1], the “solubility in high ionic strength aqueous media” value is no less than 1200 µM.

For orientation: EC50 means the concentration giving half of the maximal effect. `[Os+2].c1ccc(-c2ccccn2)nc1.c1ccc(-c2ccccn2)nc1.c1ccc(-c2ccccn2)nc1` [[Os(bpy)3]^2+, [Os(bpy)3]Cl2, reference compound]: the “singlet oxygen quantum yield ΦΔ” value in data set [2] (acetonitrile, room temperature, excitation 479 nm, literature value ref 83) was 0.22 (479)^a. The half-maximal effective concentration (EC50) in data set [3] (setting [7]) is greater than 100 µM.

Consider [Os(bpy)2(IP-3T)]Cl2 [1–3T], for which the results for the EC50 (in the data set on SK-MEL-28 cells; in data set [3] (setting [7])) were 71.9 µM and 45.8 µM, respectively. Besides, in data set [1], the “solubility in aqueous media relative to the dmb analogs” value was “less soluble”. For the same compound, the “log Do/w” value in the data set “Lipophilicity” is “amphiphilic”.

As to [Os(phen)2(IP-4T)]Cl2, the PIvis in hypoxia in data set [4] (hypoxia, visible light) is given as 90.

For the compound [Os(dmb)2(IP-4T)]Cl2 [2–4T], the PIgreen in hypoxia with SK-MEL-28 cells (hypoxia 1% O2, green light) turned out to be 15. Moreover, the EC50 in data set [3] (setting [8]) stood at 0.071 µM. The “solubility in high ionic strength aqueous media” value in data set [1] is no less than 1200 µM. For the same compound, the “maximum tolerated dose (MTD)” value in the data set with female C57BL/6J mice is no less than 200 mg/kg. The “singlet oxygen quantum yield ΦΔ” value in data set [5] stood at 56%.

As to `Cc1cccc(-c2cccc(C)n2)n1.Cc1cccc(-c2cccc(C)n2)n1.[Cl-].[Cl-].[Ru+2].c1ccc2c(-c3nc4c5cccnc5c5ncccc5c4[nH]3)cccc2c1` [[Ru(6,6′-dmb)2(1-NIP)]Cl2], the “PI (PIvis) in hypoxia” value in [4] (1% O2, visible light) is 15.

Turning to [Os(bpy)2(IP-2T)]Cl2 [1–2T], the results for the EC50 (with SK-MEL-28 cells; in data set [3] (setting [7])) were 76.9 µM and 42.2 µM, respectively.

For `[Ru+2].c1ccc(-c2ccccn2)nc1.c1ccc(-c2ccccn2)nc1.c1ccc(-c2ccccn2)nc1` [[Ru(bpy)3]^2+], in [2] (aerated MeCN), the “singlet oxygen quantum yield ΦΔ of the standard” value is 0.56.

As to [Os(bpy)2(IP-4T)]Cl2 [1–4T], the “phototherapeutic index (PI) in hypoxia” value in the data set with SK-MEL-28 cells (hypoxia 1% O2, across the three light conditions) is given as roughly 70. The EC50 in the data set with SK-MEL-28 cells is 55.3 µM; in data set [3] (setting [7]), 71.9 µM; in data set [3] (read-out: light EC50, green light, green 523 nm, 100 J cm^−2), roughly 0.01 µM; in data set [3] (read-out: light EC50, red light, red 633 nm, 100 J cm^−2), roughly 0.01 µM; in data set [3] (setting [8]), 0.00131 µM. The “phototherapeutic index PIgreen” value in [3] (green 523 nm, ratio of dark to light EC50) is on record as 6700. In addition, the “phototherapeutic index PIvis” value in data set [3] (visible light, ratio of dark to light EC50) is on record as 55,000. The “solubility in aqueous media relative to the dmb analogs” value in [1] was “less soluble”. In [6] (PDT dose product EC50, normoxia), the “fold improvement over 2–4T” value was no less than 5 fold. Also, in data set [6] (normoxia, 10 J cm^−2, both wavelengths (523 and 633 nm)), the “photocytotoxic activity at the lowest tested fluence” value is “Submicromolar”. Besides, the “maximum tolerated dose (MTD)” value in the data set on female C57BL/6J mice is no less than 200 mg/kg. Further, in [5], the “singlet oxygen quantum yield ΦΔ” value amounted to 70%.

As to “[Os(dmb)3](Cl)2 [[Os(dmb)3]^2+, reference compound]”, the EC50 in data set [3] (setting [7]) was greater than 100 µM.
